In ChEMBL document CHEMBL4373640, “Synthesis and antitumor activity of aza-brazilan derivatives containing imidazolium salt pharmacophores” (Medchemcomm, 2019):

Key:
Type in all cases: functional, cell-based
[1] = test system: A549; experiment: Cytotoxicity against human A549 cells assessed as reduction in cell viability after 48 hrs by MTS assay; conditions: A549, 48 h
Method in brief: (§1)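 Cells (5 × 10^3 per well) were plated 12 h before treatment, then exposed continuously to compound for 48 h. MTS was added, with 1–4 h incubation at 37 °C and OD read at 490 nm. IC50 is the concentration cutting OD by 50% versus untreated cells, taken from dose–response curves. Values are the mean of three independent determinations.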

[2] = test system: SW480; experiment: Cytotoxicity against human SW480 cells assessed as reduction in cell viability after 48 hrs by MTS assay; conditions: SW480, 48 h; method in brief: as §1
[3] = test system: MCF7; experiment: Cytotoxicity against human MCF7 cells assessed as reduction in cell viability after 48 hrs by MTS assay; conditions: MCF7, 48 h; method in brief: as §1
[4] = Cytotoxicity against human SMMC-7221 cells assessed as reduction in cell viability after 48 hrs by MTS assay; conditions: SMMC-7221, 48 h; method in brief: as §1

Compound | IC50 [1] | IC50 [2] | IC50 [3] | IC50 [4]
COc1cccc2c1N(C(=O)CCn1cnc3cc(C)c(C)cc31)C[C@@H]1Cc3ccccc3[C@H]21 | > 20000 nM | > 20000 nM | > 20000 nM | > 20000 nM
COc1cc2c(cc1OC)[C@@H]1c3cccc(OC)c3N(C(=O)CCn3c(C)[n+](CC(=O)c4ccc5ccccc5c4)c4ccccc43)C[C@@H]1C2 | 9290 nM | 3790 nM | 4670 nM | 6530 nM
COc1cccc2c1N(CCCn1c(C)[n+](Cc3ccc4ccccc4c3)c3ccccc31)C[C@@H]1Cc3ccc(Br)cc3[C@H]21 | 1890 nM | 1280 nM | 920 nM | 1080 nM
COc1ccc(C(=O)C[n+]2c(C)n(CCCN3C[C@@H]4Cc5cc(OC)c(OC)cc5[C@@H]4c4cccc(OC)c43)c3ccccc32)cc1 | 14400 nM | 2340 nM | 3360 nM | 5360 nM
COc1cc2c(cc1OC)[C@@H]1c3cccc(OC)c3N(C(=O)CCn3cnc4cc(C)c(C)cc43)C[C@@H]1C2 | > 20000 nM | > 20000 nM | > 20000 nM | > 20000 nM
COc1cccc2c1N(C(=O)CCn1c[n+](CC(=O)c3ccc4ccccc4c3)c3cc(C)c(C)cc31)C[C@@H]1Cc3ccc(Br)cc3[C@H]21 | 1110 nM | 1830 nM | 1220 nM | 1000 nM
COc1cccc2c1N(C(=O)CCn1c(C)[n+](Cc3ccc4ccccc4c3)c3ccccc31)C[C@@H]1Cc3ccccc3[C@H]21 | 3680 nM | 770 nM | 960 nM | 1450 nM
COc1cc2c(cc1OC)[C@@H]1c3cccc(OC)c3N(C(=O)CCn3c(C)nc4ccccc43)C[C@@H]1C2 | > 20000 nM | > 20000 nM | > 20000 nM | > 20000 nM
COc1cccc2c1N(CCCn1c[n+](Cc3ccc4ccccc4c3)c3cc(C)c(C)cc31)C[C@@H]1Cc3ccc(Br)cc3[C@H]21 | 5620 nM | 3920 nM | 840 nM | 2160 nM
COc1ccc(C(=O)C[n+]2cn(CCCN3C[C@@H]4Cc5ccccc5[C@@H]4c4cccc(OC)c43)c3cc(C)c(C)cc32)cc1 | 1400 nM | 1730 nM | 1260 nM | 1420 nM
COc1cccc2c1N(CCCn1cnc3cc(C)c(C)cc31)C[C@@H]1Cc3ccccc3[C@H]21 | > 20000 nM | > 20000 nM | > 20000 nM | > 20000 nM
COc1cccc2c1N(CCCn1c(C)[n+](CC(=O)c3ccc4ccccc4c3)c3ccccc31)C[C@@H]1Cc3ccccc3[C@H]21 | 5320 nM | 1800 nM | 1360 nM | 2010 nM
COc1cc2c(cc1OC)[C@@H]1c3cccc(OC)c3N(CCCn3c[n+](Cc4ccc5ccccc5c4)c4cc(C)c(C)cc43)C[C@@H]1C2 | 5830 nM | 1620 nM | 1490 nM | 1820 nM
COc1cccc2c1N(C(=O)CCn1c(C)[n+](CC(=O)c3ccc4ccccc4c3)c3ccccc31)C[C@@H]1Cc3ccc(Br)cc3[C@H]21 | 2630 nM | 1750 nM | 1430 nM | 1580 nM
COc1cccc2c1N(CCCn1c(C)[n+](CC(=O)c3ccc4ccccc4c3)c3ccccc31)C[C@@H]1Cc3ccc(Br)cc3[C@H]21 | 1610 nM | 1260 nM | 950 nM | 1120 nM
COc1cccc2c1N(CCCn1cnc3cc(C)c(C)cc31)C[C@@H]1Cc3ccc(Br)cc3[C@H]21 | > 20000 nM | > 20000 nM | > 20000 nM | > 20000 nM
COc1cccc2c1N(CCCn1c(C)nc3ccccc31)C[C@@H]1Cc3ccccc3[C@H]21 | > 20000 nM | > 20000 nM | > 20000 nM | > 20000 nM
COc1cccc2c1N(CCCn1c[n+](CC(=O)c3ccc4ccccc4c3)c3cc(C)c(C)cc31)C[C@@H]1Cc3ccccc3[C@H]21 | 1470 nM | 1460 nM | 910 nM | 1090 nM
COc1cccc2c1N(C(=O)CCn1c[n+](Cc3ccc4ccccc4c3)c3cc(C)c(C)cc31)C[C@@H]1Cc3ccc(Br)cc3[C@H]21 | 1450 nM | 1050 nM | 1050 nM | 1090 nM
COc1cccc2c1N(C(=O)CCn1cnc3cc(C)c(C)cc31)C[C@@H]1Cc3ccc(Br)cc3[C@H]21 | > 20000 nM | > 20000 nM | > 20000 nM | > 20000 nM
COc1cccc2c1N(CCCn1c[n+](CC(=O)c3ccc4ccccc4c3)c3cc(C)c(C)cc31)C[C@@H]1Cc3ccc(Br)cc3[C@H]21 | 3480 nM | 4260 nM | 1580 nM | 1350 nM

Compound | IC50 [1] | IC50 [2] | IC50 [3] | IC50 [4]
COc1cccc2c1N(C(=O)CCn1c(C)[n+](CC(=O)c3ccc4ccccc4c3)c3ccccc31)C[C@@H]1Cc3ccccc3[C@H]21 | 4710 nM | 1440 nM | 1460 nM | 1510 nM
COc1ccc(C(=O)C[n+]2c(C)n(CCC(=O)N3C[C@@H]4Cc5cc(OC)c(OC)cc5[C@@H]4c4cccc(OC)c43)c3ccccc32)cc1 | > 20000 nM | 15400 nM | > 20000 nM | > 20000 nM
COc1cc2c(cc1OC)[C@@H]1c3cccc(OC)c3N(CCCn3c(C)[n+](Cc4ccc(C)cc4)c4ccccc43)C[C@@H]1C2 | 14400 nM | 3510 nM | 5540 nM | 6490 nM
COc1ccc(C(=O)C[n+]2cn(CCCN3C[C@@H]4Cc5cc(OC)c(OC)cc5[C@@H]4c4cccc(OC)c43)c3cc(C)c(C)cc32)cc1 | 8270 nM | 1800 nM | 2140 nM | 4500 nM
COc1cccc2c1N(C(=O)CCn1c[n+](CC(=O)c3ccc4ccccc4c3)c3cc(C)c(C)cc31)C[C@@H]1Cc3ccccc3[C@H]21 | 1990 nM | 1350 nM | 1010 nM | 1120 nM
COc1ccc(C(=O)C[n+]2c(C)n(CCCN3C[C@@H]4Cc5ccccc5[C@@H]4c4cccc(OC)c43)c3ccccc32)cc1 | 3650 nM | 1270 nM | 400 nM | 1320 nM
COc1cccc2c1N(CCCn1c(C)nc3ccccc31)C[C@@H]1Cc3ccc(Br)cc3[C@H]21 | > 20000 nM | > 20000 nM | > 20000 nM | > 20000 nM
COc1cccc2c1N(CCCn1c[n+](Cc3ccc4ccccc4c3)c3cc(C)c(C)cc31)C[C@@H]1Cc3ccccc3[C@H]21 | 1510 nM | 930 nM | 910 nM | 850 nM
COc1cccc2c1N(CCCn1c(C)[n+](Cc3ccc(C)cc3)c3ccccc31)C[C@@H]1Cc3ccc(Br)cc3[C@H]21 | 1420 nM | 1620 nM | 1080 nM | 980 nM
COc1ccc(C(=O)C[n+]2c(C)n(CCCN3C[C@@H]4Cc5ccc(Br)cc5[C@@H]4c4cccc(OC)c43)c3ccccc32)cc1 | 1220 nM | 1240 nM | 1010 nM | 930 nM
COc1cccc2c1N(CCCn1c(C)[n+](Cc3ccc4ccccc4c3)c3ccccc31)C[C@@H]1Cc3ccccc3[C@H]21 | 5740 nM | 2160 nM | 1020 nM | 2060 nM
COc1cc2c(cc1OC)[C@@H]1c3cccc(OC)c3N(CCCn3cnc4cc(C)c(C)cc43)C[C@@H]1C2 | > 20000 nM | > 20000 nM | > 20000 nM | > 20000 nM
COc1cccc2c1N(CCCn1c(C)[n+](Cc3ccc(C)cc3)c3ccccc31)C[C@@H]1Cc3ccccc3[C@H]21 | 4250 nM | 1660 nM | 1470 nM | 1800 nM
COc1cccc2c1N(C(=O)CCn1c(C)nc3ccccc31)C[C@@H]1Cc3ccc(Br)cc3[C@H]21 | > 20000 nM | > 20000 nM | > 20000 nM | > 20000 nM
COc1cccc2c1N(C(=O)CCn1c(C)[n+](Cc3ccc(C)cc3)c3ccccc31)C[C@@H]1Cc3ccccc3[C@H]21 | 6270 nM | 1570 nM | 1570 nM | 2040 nM
COc1ccc(C(=O)C[n+]2cn(CCC(=O)N3C[C@@H]4Cc5ccccc5[C@@H]4c4cccc(OC)c43)c3cc(C)c(C)cc32)cc1 | 7530 nM | 800 nM | 2540 nM | 3160 nM
COc1cccc2c1N(CCCn1c[n+](Cc3ccc(C)cc3)c3cc(C)c(C)cc31)C[C@@H]1Cc3ccccc3[C@H]21 | 1510 nM | 560 nM | 670 nM | 660 nM
COc1cccc2c1N(C(=O)CCn1c(C)nc3ccccc31)C[C@@H]1Cc3ccccc3[C@H]21 | > 20000 nM | > 20000 nM | > 20000 nM | > 20000 nM
COc1cc2c(cc1OC)[C@@H]1c3cccc(OC)c3N(CCCn3c[n+](Cc4ccc(C)cc4)c4cc(C)c(C)cc43)C[C@@H]1C2 | 4830 nM | 2000 nM | 2000 nM | 1710 nM
COc1ccc(C(=O)C[n+]2c(C)n(CCC(=O)N3C[C@@H]4Cc5ccccc5[C@@H]4c4cccc(OC)c43)c3ccccc32)cc1 | 10600 nM | 2650 nM | 3120 nM | 4620 nM
COc1cc2c(cc1OC)[C@@H]1c3cccc(OC)c3N(CCCn3c(C)nc4ccccc43)C[C@@H]1C2 | > 20000 nM | > 20000 nM | > 20000 nM | > 20000 nM
